PAD4 FP inh: human PAD4 inhibitors, primary screen, biochemical, fluorescence polarization, 1536-well format. AID 485272, 2010. actives 0.41% (n = 330,000). Protein-arginine deiminase type-4 (Homo sapiens), Q9UM07. inhibition, % at 6.36 µM. recombinant PAD4, RCA probe fluorescence polarization;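 active means percent inhibition above a cutoff equal to the mean of all tested compounds plus 3 SD, cut at about 15% in these data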;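 further: 0% = PAD4 with RCA probe and DMSO and 100% = probe without PAD4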
Target sequence (Q9UM07 whole entry, looked up): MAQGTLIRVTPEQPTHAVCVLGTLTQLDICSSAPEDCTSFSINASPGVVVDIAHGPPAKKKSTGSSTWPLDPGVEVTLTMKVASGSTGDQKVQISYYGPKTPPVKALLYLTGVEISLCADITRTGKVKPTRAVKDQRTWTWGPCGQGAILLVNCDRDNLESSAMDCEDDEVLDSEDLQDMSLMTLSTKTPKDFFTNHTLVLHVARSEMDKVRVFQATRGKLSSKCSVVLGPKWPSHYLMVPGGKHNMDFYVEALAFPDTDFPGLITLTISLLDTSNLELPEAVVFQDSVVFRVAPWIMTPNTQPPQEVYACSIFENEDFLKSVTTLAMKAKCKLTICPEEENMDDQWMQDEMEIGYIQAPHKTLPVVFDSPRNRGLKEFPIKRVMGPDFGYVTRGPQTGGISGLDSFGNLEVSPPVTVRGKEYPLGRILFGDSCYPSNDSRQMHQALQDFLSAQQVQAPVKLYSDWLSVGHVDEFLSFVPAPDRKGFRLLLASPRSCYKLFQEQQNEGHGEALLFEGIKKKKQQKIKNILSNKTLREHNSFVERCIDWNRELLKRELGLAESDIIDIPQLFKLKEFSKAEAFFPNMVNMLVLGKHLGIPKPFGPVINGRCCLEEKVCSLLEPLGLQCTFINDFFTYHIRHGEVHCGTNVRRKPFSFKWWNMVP
CTSL1 counter: Fasciola hepatica cathepsin L1 inhibitors, primary screen, counter-screen for PFM18AAP inhibitor project, biochemical, QFRET, fluorogenic peptide substrate. recombinant F. hepatica cathepsin L1, Z-Leu-Arg-MCA fluorescence. inhibition, % at 5.96 µM. actives 0.49% (n = 300,000). AID 1906, 2009;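 active means inhibition above the mean of all tested compounds plus 3 SD, set per screening campaign, cut at about 17% in these data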;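 further: 0% = plate median of test compound wells and 100% = 1 µM Z-Phe-Ala-diazomethylketone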
PRMT1 inh: PRMT1 methyltransferase inhibitors, primary screen, biochemical, fluorescence polarization; inhibition, % at 2.79 µM; actives 1.3% (n = 370,000); Protein arginine N-methyltransferase 1 (Homo sapiens), Q99873; recombinant PRMT1, activity-based probe fluorescence polarization;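 active means inhibition above about 21% made by adding two undisclosed values, limit read from the data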
GSTO1 counter: inhibitors of recombinant GSTO1, primary screen, counter-screen for RBBP9 inhibitor project, biochemical, fluorescence polarization. activity-based probe fluorescence polarization. Glutathione S-transferase omega-1 (Homo sapiens), P78417. actives 1.1% (n = 300,000). inhibition, % at 5.96 µM;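 active means inhibition above the campaign mean inhibition plus 3 SD, cut at about 35% in these data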;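 further: 0% = GSTO1-1 with DMSO and 100% = wells lacking GSTO1-1 enzyme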
TDP2 absorb: human TDP2 enzyme inhibitors, primary screen, biochemical, epi absorbance, recombinant enzyme. actives 0.34% (n = 370,000). T5PNP hydrolysis, p-nitrophenol absorbance 415 nm. inhibition, % at 12.8 µM. Tyrosyl-DNA phosphodiesterase 2 (Homo sapiens), O95551;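 active means inhibition above the mean of all tested compounds plus 3 SD, set per campaign, cut at about 25% in these data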;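 further: 0% = DMSO with enzyme and 100% = buffer with substrate but no TDP2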
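test system = human TDP2 enzyme | input = TDP2 enzyme at 120 nM final | medium = 50 mM Tris-HCl pH 7.5 with Mg2+, KCl, DTT, BSA | also added = T5PNP substrate, 5 mM | times = 2 h at 37 °C | technique = epi absorbance | benchmarks = high control without enzyme, low control DMSO plus TDP2 | replication = each compound tested once, singlicate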
PAD4 FP conf: human PAD4 inhibitors, confirmation, biochemical, fluorescence polarization | AID 488796, 2010 | inhibition, % at 6.36 µM | shares compounds with PAD4 FP inh | actives 28% (n = 1,200) | recombinant PAD4, RCA probe fluorescence polarization;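 active means mean inhibition across replicates above the hit cutoff set by the earlier primary screen, cut at about 15% in these data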;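 further: inhibitors block active-site labeling by the probe so polarization falls; 0% = PAD4 with probe and DMSO and 100% = probe without PAD4 enzyme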
The depositor's hits bear a star; x = not tested or not shown; + = active, no number. Hits are enriched below; roughly 2.5% of the tested compounds scored in any of these assays.

SMILES	PAD4 FP inh	CTSL1 counter	PRMT1 inh	GSTO1 counter	TDP2 absorb	PAD4 FP conf
Cc1ccc(S(=O)(=O)N2CCN(S(=O)(=O)N3CCC(C)CC3)CC2)c(C)c1	0.3	1.9	-3.6	4.4	-8.3	x
CCCn1c(CN2CCN(C(=O)OCC)CC2)nc2cc(NC(=O)CC)ccc21	14.9*	5.8	0.2	9.8	1.2	2.0
O=C1NCCOC(=O)[C@@H](Cc2ccc(F)cc2)C/C=C\C[C@@H]1CC(=O)N(CCO)Cc1ccccc1	19.5*	x	1.6	x	15.6	-2.2
Cc1onc(-c2ccccc2Cl)c1C(=O)NCc1ccc2c(c1)cc(C)n2C	38.1*	-1.1	1.3	12.8	1.3	11.2
CC(=O)c1cc2c(cc1NC(=O)CN1CCOCC1)OCO2	-6.0	5.8	5.4	4.7	3.8	x
O=S1OC(c2ccccc2)c2cc(Cl)ccc21 (centres undefined)	40.0*	0.8	1.2	7.1	11.2	35.5*
COc1ccc(OC)c(S(=O)(=O)Nc2cccc3ccccc23)c1	3.0	0.3	-2.7	-2.3	0.8	x
c1ccc(CCn2c3ccccc3c3nnc(SCc4ccc5nonc5c4)nc32)cc1	50.4*	2.9	-1.2	-2.1	1.2	2.1
Cc1nn2c(nc1=O)SCC(c1ccccc1)=N2	18.2*	3.8	23.7*	8.8	-2.3	-6.5
CCCC(=O)OCCNc1cc(SCc2ccco2)c2nonc2c1[N+](=O)[O-]	3.5	11.7	13.7	22.9	13.2	x
O=C(Oc1cccc(-c2cnc3ccccc3n2)c1)c1ccco1	24.3*	-20.0	0.1	13.5	-1.3	19.2*
CC1(C)CC(=O)N(CC(=O)N2CCN(c3cccc(C(F)(F)F)c3)CC2)c2ccccc2S1(=O)=O	x	x	3.5	x	4.6	x
CCCN1C(=O)SC(CC(=O)Nc2ccccc2)C1=O (centres undefined)	1.9	-1.6	6.0	6.4	7.2	x
C=CCN1C(=O)[C@@H](CC(=O)NCc2cccs2)[C@]2(C(=O)OCC)CCCCC/C=C/12	x	x	-0.6	x	5.6	x
CCC[C@H]1[C@@H](NC(=O)NCC)CC[C@@]23CCCN2C(=O)CCC[C@@H]13	x	x	-2.6	x	-8.5	x
O=C(Nc1ccccc1)OCCN1C(=O)CCC12CCC(c1ccccc1)CC2 (centres undefined)	x	x	-1.8	x	5.5	x
Brc1ccc(-c2nc(-c3ccncc3)no2)o1	15.3*	-3.1	-2.7	7.0	3.5	4.1
Clc1ccc(-c2ccc(C=Nc3ccc(N4CCOCC4)cc3)o2)cc1	30.8*	4.2	4.4	30.4	19.0	5.5
COC(=O)c1ccccc1-c1c2ccc(=N)cc-2oc2cc(N)ccc12	+	x	+	x	-4.2	144.9*
C=CCC(CC=C)(NC(=O)c1ccccc1C)c1ccccc1	16.6*	1.0	-1.1	12.1	-12.3	7.6
Cc1c(C)n(Cc2ccc(-c3ccccc3C(=O)O)cc2)c2ccc(C(=O)N[C@@H](C)c3ccc(Br)cc3)cc12	x	x	0.5	x	3.2	x
COC(=O)CN1C(=O)N/C(=C/c2ccc(C)o2)C1=O	16.4*	2.1	55.8*	12.9	5.6	2.3
N#CC1(NC(=O)COc2ccccc2[N+](=O)[O-])CCCCC1	3.5	-0.7	-2.3	2.9	3.9	x
Cc1cc2ccccn2c1C(=O)c1cccc([N+](=O)[O-])c1	3.2	-1.4	-1.9	12.2	1.8	x
CCCCCCn1c(NCC)nc2c1c(=O)n(C)c(=O)n2C	-0.2	-1.4	0.2	2.6	-10.3	x
COc1cc(N2C(=O)CSC23C(=O)Nc2ccccc23)cc(OC)c1OC (centres undefined)	15.1*	-1.7	-2.2	-6.3	7.4	16.4*
O=C(c1ccccc1Cl)N1CCC(Oc2cccnc2)CC1	x	x	0.6	x	-1.4	x
Cn1nnnc1Sc1ncnc2scc(-c3ccc([N+](=O)[O-])cc3)c12	17.1*	x	-1.1	x	-3.4	10.4
